Experimental data taken from ChEMBL document CHEMBL1687725, “Pharmacokinetics and safety of caspofungin in older infants and toddlers” (Antimicrob Agents Chemother, 2009).

Assays:
[1] = Cmax in plasma of in 12 […] old infants/toddlers measured on day 1 post dose; type: ADME, organism-based; conditions: human
[2] = Cmax in plasma of 12-17 years old adolescents at 50 mg/m'2, iv dosed once daily measured on day 4 post dose; type: ADME, organism-based; set-up: route intravenous; conditions: human
[3] = organism: Homo sapiens; test: Clearance in 17 […] old infants/toddlers measured on day 1 post dose; type: ADME, organism-based; conditions: in vivo
[4] = (§1) Cmax in plasma of in 12 […] old infants/toddlers measured on day 4 post dose; type: ADME, organism-based; conditions: human, plasma
[5] = organism: Homo sapiens; test: as §1; type: ADME, organism-based; conditions: in vivo
[6] = Cmax in plasma of 3-24 months old infants/toddlers at 50 mg/m'2, iv dosed once daily measured on day 1 post dose; type: ADME, organism-based; set-up: route intravenous; conditions: human
[7] = AUC (0 to 24 hrs) in 12-17 years old adolescents at 50 mg/m'2, iv dosed once daily measured on day 1 post dose; type: ADME, organism-based; set-up: time < 24 hr, route intravenous; conditions: human, plasma
[8] = test system: Homo sapiens; test: Clearance in adult human at 70 mg, iv dosed once daily measured on day 1 post dose; type: ADME, organism-based; conditions: in vivo
[9] = AUC (0 to 24 hrs) in 3-24 months old infants/toddlers at 50 mg/m'2, iv dosed once daily measured on day 4 post dose; type: ADME, organism-based; set-up: time < 24 hr, route intravenous; conditions: human, plasma
[10] = Cmax in plasma of in 20 […] old infants/toddlers measured on day 4 post dose; type: ADME, organism-based; conditions: human
How it was run: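 Infants/toddlers (10 to 24 months) with fever and neutropenia received caspofungin 50 mg/m2 once daily as a 1-h infusion. C1 is the observed plasma concentration at the end of the first (day 1) or fourth (day 4) infusion, sampled from 20 min before to 30 min after the end of infusion. Caspofungin was measured by HPLC with fluorescence detection.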

[11] = Cmax in plasma of 2-11 years old children at 50 mg/m'2, iv dosed once daily measured on day 4 post dose; type: ADME, organism-based; set-up: route intravenous; conditions: human
[12] = Cmax in plasma of in 10 years old infants/toddlers measured on day 4 post dose; type: ADME, organism-based; conditions: human
[13] = Cmax in plasma of in 17 […] old infants/toddlers measured on day 1 post dose; type: ADME, organism-based; conditions: human
[14] = Cmax in plasma of in 13 […] old infants/toddlers measured on day 1 post dose; type: ADME, organism-based; conditions: human
[15] = organism: Homo sapiens; test: Clearance in 3 to 24 months old infants/toddlers measured on day 1 post dose; conditions: in vivo
[16] = AUC (0 to 24 hrs) in adult human at 50 mg, iv dosed once daily measured on day 3 to 14 post dose; type: ADME, organism-based; set-up: dose 50 mg, time < 24 hr, route intravenous; conditions: plasma
[17] = Cmax in plasma of 2-11 years old children at 50 mg/m'2, iv dosed once daily measured on day 1 post dose; type: ADME, organism-based; set-up: route intravenous; conditions: human
[18] = Cmax in plasma of in 3 to 24 months old infants/toddlers measured on day 4 post dose; conditions: human
[19] = AUC (0 to 24 hrs) in 2-11 years old children at 50 mg/m'2, iv dosed once daily measured on day 1 post dose; type: ADME, organism-based; set-up: time < 24 hr, route intravenous; conditions: human, plasma
[20] = AUC (0 to 24 hrs) in 17 […] old infants/toddlers measured on day 4 post dose; type: ADME, organism-based; set-up: time < 24 hr; conditions: human, plasma
[21] = AUC (0 to 24 hrs) in 20 […] old infants/toddlers measured on day 1 post dose; type: ADME, organism-based; set-up: time < 24 hr; conditions: human, plasma
[22] = test system: Homo sapiens; test: Clearance in 12-17 years old adolescents at 50 mg/m'2, iv dosed once daily measured on day 1 post dose; type: ADME, organism-based; conditions: in vivo
[23] = Cmax in plasma of in 17 years old infants/toddlers measured on day 4 post dose; type: ADME, organism-based; conditions: human
[24] = test system: Homo sapiens; test: Cmin in plasma of 2-11 years old children at 50 mg/m'2, iv dosed once daily measured on day 1 post dose; type: ADME, organism-based; conditions: in vivo
[25] = AUC (0 to 24 hrs) in 2-11 years old children at 50 mg/m'2, iv dosed once daily measured on day 4 post dose; type: ADME, organism-based; set-up: time < 24 hr, route intravenous; conditions: human, plasma
[26] = AUC (0 to 24 hrs) in infants/toddlers measured on day 1 post dose; conditions: human, plasma
[27] = AUC (0 to 24 hrs) in 10 […] old infants/toddlers measured on day 4 post dose; type: ADME, organism-based; set-up: time < 24 hr; conditions: human, plasma
[28] = AUC (0 to 24 hrs) in 13 […] old infants/toddlers measured on day 4 post dose; type: ADME, organism-based; set-up: time < 24 hr; conditions: human, plasma
[29] = organism: Homo sapiens; test: Clearance in infants/toddlers measured on day 1 post dose; conditions: in vivo
[30] = Cmax in plasma of adult human at 70 mg, iv dosed once daily measured on day 3 to 14 post dose; type: ADME, organism-based; set-up: dose 70 mg, route intravenous
[31] = AUC (0 to 24 hrs) in 20 […] old infants/toddlers measured on day 4 post dose; type: ADME, organism-based; set-up: time < 24 hr; conditions: human, plasma
[32] = AUC (0 to 24 hrs) in adult human at 70 mg, iv dosed once daily measured on day 3 to 14 post dose; type: ADME, organism-based; set-up: dose 70 mg, time < 24 hr, route intravenous; conditions: plasma
[33] = AUC (0 to 24 hrs) in 12 […] old infants/toddlers measured on day 4 post dose; type: ADME, organism-based; set-up: time < 24 hr; conditions: human, plasma
[34] = test system: Homo sapiens; test: Clearance in adult human at 50 mg, iv dosed once daily measured on day 1 post dose; type: ADME, organism-based; conditions: in vivo
[35] = Cmax in plasma of adult human at 50 mg, iv dosed once daily measured on day 1 post dose; type: ADME, organism-based; set-up: dose 50 mg, route intravenous
[36] = test system: Homo sapiens; test: Clearance in 2-11 years old children at 50 mg/m'2, iv dosed once daily measured on day 1 post dose; type: ADME, organism-based; conditions: in vivo
[37] = Cmax in plasma of in […] infants/toddlers measured on day 1 post dose; type: ADME, organism-based; conditions: human
[38] = Cmax in plasma of 12-17 years old adolescents at 50 mg/m'2, iv dosed once daily measured on day 1 post dose; type: ADME, organism-based; set-up: route intravenous; conditions: human
[39] = Cmax in plasma of 3-24 months old infants/toddlers at 50 mg/m'2, iv dosed once daily measured on day 4 post dose; type: ADME, organism-based; set-up: route intravenous; conditions: human
[40] = test system: Homo sapiens; test: Clearance in 3-24 months old infants/toddlers at 50 mg/m'2, iv dosed once daily measured on day 1 post dose; type: ADME, organism-based; conditions: in vivo
[41] = organism: Homo sapiens; test: Clearance in 10 […] old infants/toddlers measured on day 1 post dose; type: ADME, organism-based; conditions: in vivo
[42] = AUC (0 to 24 hrs) in 17 […] old infants/toddlers measured on day 1 post dose; type: ADME, organism-based; set-up: time < 24 hr; conditions: human, plasma
[43] = Cmax in plasma in infants/toddlers measured on day 1 post dose; conditions: human
[44] = Cmax in plasma of adult human at 70 mg, iv dosed once daily measured on day 1 post dose; type: ADME, organism-based; set-up: dose 70 mg, route intravenous
[45] = Cmax in plasma in infants/toddlers measured on day 4 post dose; conditions: human
[46] = organism: Homo sapiens; test: Clearance in 12 […] old infants/toddlers measured on day 1 post dose; type: ADME, organism-based; conditions: in vivo
[47] = AUC (0 to 24 hrs) in 12 […] old infants/toddlers measured on day 1 post dose; type: ADME, organism-based; set-up: time < 24 hr; conditions: human, plasma
[48] = AUC (0 to 24 hrs) in adult human at 70 mg, iv dosed once daily measured on day 1 post dose; type: ADME, organism-based; set-up: dose 70 mg, time < 24 hr, route intravenous; conditions: plasma
[49] = AUC (0 to 24 hrs) in 3-24 months old infants/toddlers at 50 mg/m'2, iv dosed once daily measured on day 1 post dose; type: ADME, organism-based; set-up: time < 24 hr, route intravenous; conditions: human, plasma
[50] = Cmax in plasma of adult human at 50 mg, iv dosed once daily measured on day 3 to 14 post dose; type: ADME, organism-based; set-up: dose 50 mg, route intravenous
[51] = Cmax in plasma of in 10 […] old infants/toddlers measured on day 1 post dose; type: ADME, organism-based; conditions: human
[52] = AUC (0 to 24 hrs) in adult human at 50 mg, iv dosed once daily measured on day 1 post dose; type: ADME, organism-based; set-up: time < 24 hr, dose 50 mg, route intravenous; conditions: plasma
[53] = AUC (0 to 24 hrs) in infants/toddlers measured on day 4 post dose; conditions: human, plasma
[54] = AUC (0 to 24 hrs) in 12-17 years old adolescents at 50 mg/m'2, iv dosed once daily measured on day 4 post dose; type: ADME, organism-based; set-up: time < 24 hr, route intravenous; conditions: human, plasma
[55] = AUC (0 to 24 hrs) in 10 […] old infants/toddlers measured on day 1 post dose; type: ADME, organism-based; set-up: time < 24 hr; conditions: human, plasma

Q: Which results are given for `CC[C@H](C)C[C@H](C)CCCCCCCCC(=O)N[C@H]1C[C@@H](O)[C@@H](NCCN)NC(=O)[C@@H]2[C@@H](O)CCN2C(=O)[C@H]([C@H](O)CCN)NC(=O)[C@H]([C@H](O)[C@@H](O)c2ccc(O)cc2)NC(=O)[C@@H]2C[C@@H](O)CN2C(=O)[C@H]([C@@H](C)O)NC1=O` [CASPOFUNGIN]?
A: Cmax [1]: 17500 ng/mL; Cmax [2]: 12900 ng/mL; CL [3]: 4.94 ml/min/m2; Cmax [4]: 15900 ng/mL; Cmax [5]: 17960 ng/mL; Cmax [6]: 17500 ng/mL; AUC(0-t) at 24 h [7]: 77.6 µg·h/mL; CL [8]: 5.2 ml/min/m2; AUC at 24 h [9]: 130 µg·h/mL; Cmax [10]: 12100 ng/mL; Cmax [11]: 15600 ng/mL; Cmax [12]: 15200 ng/mL; Cmax [13]: 13900 ng/mL; Cmax [14]: 15800 ng/mL; CL [15]: 5.98 ml/min/m2; AUC at 24 h [16]: 103 µg·h/mL; Cmax [17]: 14000 ng/mL; Cmax [18]: 16900 ng/mL; AUC(0-t) at 24 h [19]: 96.4 µg·h/mL; AUC at 24 h [20]: 135 µg·h/mL; AUC(0-t) at 24 h [21]: 97.4 µg·h/mL; CL [22]: 6.3 ml/min/m2; Cmax [23]: 16400 ng/mL; Cmin [24]: 1090 ng/mL; AUC at 24 h [25]: 115 µg·h/mL; AUC(0-t) at 24 h [26]: 120 µg·h/mL; AUC at 24 h [27]: 114 µg·h/mL; AUC at 24 h [28]: 121 µg·h/mL; CL [29]: 6.82 ml/min/m2; Cmax [30]: 13300 ng/mL; AUC at 24 h [31]: 122 µg·h/mL; AUC at 24 h [32]: 154 µg·h/mL; AUC at 24 h [33]: 122 µg·h/mL; CL [34]: 6.07 ml/min/m2; Cmax [35]: 7670 ng/mL; CL [36]: 7.78 ml/min/m2; Cmax [37]: 13000 ng/mL; Cmax [38]: 8950 ng/mL; Cmax [39]: 17200 ng/mL; CL [40]: 6.05 ml/min/m2; CL [41]: 4.37 ml/min/m2; AUC(0-t) at 24 h [42]: 102 µg·h/mL; Cmax [43]: 21500 ng/mL; Cmax [44]: 10000 ng/mL; Cmax [45]: 21300 ng/mL; CL [46]: 6.44 ml/min/m2; AUC(0-t) at 24 h [47]: 109 µg·h/mL; AUC(0-t) at 24 h [48]: 97.1 µg·h/mL; AUC(0-t) at 24 h [49]: 120 µg·h/mL; Cmax [50]: 9390 ng/mL; Cmax [51]: 14500 ng/mL; AUC(0-t) at 24 h [52]: 70.6 µg·h/mL; AUC at 24 h [53]: 171 µg·h/mL; AUC at 24 h [54]: 117 µg·h/mL; AUC(0-t) at 24 h [55]: 160 µg·h/mL
